Experiments:
[1] = test system: Homo sapiens; test: Toxicity in human patient infected with Influenza virus assessed as increase in blood phosphate at 300 mg, iv; type: organism-based; conditions: in vivo
Method in brief: (§1)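 One IV dose of 300 or 600 mg or placebo was given to adults with influenza. Blood (hematology, biochemistry) and urine (including NAG, β2- and α1-microglobulin, protein) were sampled at baseline, day 3 and day 14 by blinded technicians. Adverse-event incidence versus placebo was compared by Fisher's exact test.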

[2] = test system: Homo sapiens; test: Toxicity in human patient infected with Influenza virus assessed as occurrence of otitis at 600 mg, iv; type: organism-based; conditions: in vivo
Method in brief: (§2)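 In this randomized trial, subjects received a single intravenous infusion of peramivir (300 mg or 600 mg) or matching placebo; the median infusion lasted 0.63 h. Subjects were followed at visits on days 1, 2 (optional), 3, 5, 9 and 14. Adverse-event incidences across the 298 treated subjects were compared with placebo using Fisher's exact test.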

[3] = test system: Influenza A virus; test: Antiviral activity against influenza A virus H1N1 infected in MDCK cells assessed as inhibition of neuraminidase activity by fluorimetric assay; type: functional, organism-based
Method in brief: (§3)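 Viruses were isolated from baseline patient swabs on MDCK cells. Neuraminidase inhibition was measured by a standard fluorometric assay. IC50 came from plotting percent inhibition of neuraminidase activity against inhibitor concentration, reported as mean ± SD of three independent experiments.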

[4] = test system: unidentified influenza virus; test: Antiviral activity against Influenza virus infected in human patient assessed as decrease in virus-positive patients at 600 mg, iv on day 9; type: functional
Method in brief: (§4)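 Nasal and throat swabs were taken at baseline and on days 2, 3, 5 and 9, held in 2 ml transport medium, and titrated on MDCK cells in triplicate: 10-fold dilutions, 3 μg/ml trypsin, 1 h adsorption, washes, then 3 days at 37°C. CPE gave TCID50/ml by Spearman-Karber; positive meant ≥1.1 log10 TCID50/ml. Proportions were compared by Mantel-Haenszel test stratified for smoking and baseline score.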

[5] = test system: Influenza A virus; test: Antiviral activity against Influenza A virus H3N2 infected in human patient assessed as alleviation time of symptoms at 600 mg, iv (reference value: 81 hrs); type: functional
[6] = test system: unidentified influenza virus; test: Antiviral activity against Influenza virus infected in human patient assessed as decrease in virus-positive patients at 600 mg, iv on day 3; type: functional; method in brief: as §4
[7] = test system: Homo sapiens; test: Toxicity in human patient infected with Influenza virus assessed as increase in lymphocyte at 300 mg, iv; type: organism-based; conditions: in vivo; method in brief: as §1
[8] = test system: Homo sapiens; test: Toxicity in human patient infected with Influenza virus assessed as occurrence of diarrhea at 300 mg, iv; type: organism-based; conditions: in vivo; method in brief: as §2
[9] = test system: Homo sapiens; test: Toxicity in human patient infected with Influenza virus assessed as beta2 microglobulin in urine at 600 mg, iv; type: organism-based; conditions: in vivo; method in brief: as §1
[10] = test system: Homo sapiens; test: Toxicity in human patient infected with Influenza virus assessed as increase in blood lactate dehydrogenase at 300 mg, iv; type: organism-based; conditions: in vivo; method in brief: as §1
[11] = test system: Homo sapiens; test: Toxicity in human patient infected with Influenza virus assessed as monocyte at 600 mg, iv; type: organism-based; conditions: in vivo
Method in brief: (§5)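 Adults with seasonal influenza received one intravenous infusion of peramivir (300 or 600 mg) or matching placebo; the median infusion lasted 0.63 h. Blood for haematology, including the white-cell differential, was taken at baseline and on days 3 and 14. Tests were run by blinded technicians. Adverse-event incidence in the 298-subject safety population was compared with placebo by Fisher's exact test.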

[12] = test system: Homo sapiens; test: Toxicity in human patient infected with Influenza virus assessed as increase in monocyte at 300 mg, iv; type: organism-based; conditions: in vivo; method in brief: as §5
[13] = test system: Plasma; test: Plasma concentration in human at 300 mg, iv after 36 to 48 hrs; type: ADME, organism-based; conditions: in vivo
Method in brief: (§6)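 Subjects received a single IV infusion of 300 or 600 mg (mean 5.0 or 10.0 mg/kg; median infusion 0.63 h). Plasma was sampled just before the infusion ended, and on days 2 and 3. Samples were deproteinized and run on C18 LC/MS-MS. Values are medians at end of infusion, 18–24 h and 36–48 h after infusion.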

[14] = test system: Homo sapiens; test: Toxicity in human patient infected with Influenza virus assessed as increase in blood glucose at 300 mg, iv; type: organism-based; conditions: in vivo; method in brief: as §1
[15] = test system: Homo sapiens; test: Toxicity in human patient infected with Influenza virus assessed as increase in blood lactate dehydrogenase at 600 mg, iv; type: organism-based; conditions: in vivo; method in brief: as §1
[16] = test system: Influenza A virus; test: Antiviral activity against influenza A virus infected in MDCK cells assessed as inhibition of neuraminidase activity by fluorimetric assay; type: functional, organism-based; method in brief: as §3
[17] = test system: Homo sapiens; test: Toxicity in human patient infected with Influenza virus assessed as prolongation of electrocardiogram QT interval at 300 mg, iv; type: organism-based; conditions: in vivo
[18] = test system: Homo sapiens; test: Toxicity in human patient infected with Influenza virus assessed as lymphocyte morphology abnormal at 600 mg, iv; type: organism-based; conditions: in vivo; method in brief: as §5
[19] = test system: Plasma; test: Plasma concentration in human at 300 mg, iv; type: ADME; method in brief: as §6
[20] = test system: Homo sapiens; test: Toxicity in human patient infected with Influenza virus assessed as increase in blood bilirubin at 600 mg, iv; type: organism-based; conditions: in vivo; method in brief: as §1
[21] = test system: Homo sapiens; test: Toxicity in human patient infected with Influenza virus assessed as proteinuria at 300 mg, iv; type: organism-based; conditions: in vivo
Method in brief: (§7)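 Subjects received a single intravenous peramivir dose (300 or 600 mg) or placebo, infused over a median of 0.63 h. Urinalysis covered protein, albumin and sediment, among other analytes. Urine was collected at baseline and on days 3 and 14 and tested by blinded technicians. Incidence in the safety population (n = 298 treated) was compared with placebo by Fisher's exact test.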

[22] = test system: Homo sapiens; test: Toxicity in human patient infected with Influenza virus assessed as occurrence of nausea at 600 mg, iv; type: organism-based; conditions: in vivo; method in brief: as §2
[23] = test system: Homo sapiens; test: Toxicity in human patient infected with Influenza virus assessed as increase in alanine aminotransferase at 600 mg, iv; type: organism-based; conditions: in vivo; method in brief: as §1
[24] = test system: Homo sapiens; test: Toxicity in human patient infected with Influenza virus assessed as urine containing albumine at 600 mg, iv; type: organism-based; conditions: in vivo; method in brief: as §7
[25] = test system: Homo sapiens; test: Toxicity in human patient infected with Influenza virus assessed as increase in blood creatinine level at 600 mg, iv; type: organism-based; conditions: in vivo; method in brief: as §1
[26] = test system: Homo sapiens; test: Toxicity in human patient infected with Influenza virus assessed as increase in blood glucose level at 600 mg, iv; type: organism-based; conditions: in vivo; method in brief: as §1
[27] = test system: unidentified influenza virus; test: Antiviral activity against Influenza virus infected in human patient assessed as decrease in virus-positive patients at 300 mg, iv on day 3; type: functional; method in brief: as §4
[28] = test system: Homo sapiens; test: Toxicity in human patient infected with Influenza virus assessed as decrease in total Protein at 300 mg, iv; type: organism-based; conditions: in vivo; method in brief: as §1
[29] = test system: Plasma; test: Plasma concentration in human at 600 mg, iv; type: ADME; method in brief: as §6
[30] = test system: Plasma; test: Plasma concentration in human at 600 mg, iv after 36 to 48 hrs; type: ADME, organism-based; conditions: in vivo; method in brief: as §6
[31] = test system: Homo sapiens; test: Toxicity in human patient infected with Influenza virus assessed as nasopharyngitis at 300 mg, iv; type: organism-based; conditions: in vivo; method in brief: as §2
[32] = test system: Plasma; test: Plasma concentration in human at 300 mg, iv after 18 to 24 hrs; type: ADME, organism-based; conditions: in vivo; method in brief: as §6
[33] = test system: Homo sapiens; test: Toxicity in human patient infected with Influenza virus assessed as diarrhea at 600 mg, iv; type: organism-based; conditions: in vivo
Method in brief: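 Adverse events were recorded after one IV dose of 300 or 600 mg or placebo in adults with influenza. Incidence in each peramivir group was compared with placebo by Fisher's exact test.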

[34] = test system: Homo sapiens; test: Toxicity in human patient infected with Influenza virus assessed as occurrence of bronchitis at 300 mg, iv; type: organism-based; conditions: in vivo; method in brief: as §2
[35] = test system: Homo sapiens; test: Toxicity in human patient infected with Influenza virus assessed as increase in aspartate aminotransferase at 600 mg, iv; type: organism-based; conditions: in vivo; method in brief: as §1

In the case of `CCC(CC)[C@H](NC(C)=O)[C@@H]1[C@H](O)[C@@H](C(=O)O)C[C@H]1NC(=N)N` [PERAMIVIR ANHYDROUS], the Activity [1] is reported as “Toxic”, the Activity [2] is reported as 1% and the IC50 [3] is reported as 9.43 nM. For the same compound, the “inhibition (INH)” value [4] was 1.1%, the Time [5] was 50.5 h and the “inhibition (INH)” value [6] was 25.8%. The Activity [7] was “Toxic”, the Activity [8] was 14.1% and the Activity [9] was “Toxic”. For the same compound, the Activity [10] was “Toxic”, the Activity [11] was “Toxic” and the Activity [12] was “Toxic”. The Cp [13] was 5.01 ng/mL, the Activity [14] was “Toxic” and the Activity [15] was “Toxic”. The IC50 [16] was 1.72 nM, the Activity [17] was 2% and the Activity [18] was “Toxic”. For the same compound, the Cp [19] was 18100 ng/mL, the Activity [20] was “Toxic” and the Activity [21] was “Toxic”. The Activity [22] was 6.1%, the Activity [23] was “Toxic” and the Activity [24] was “Toxic”. The Activity [25] was “Toxic”, the Activity [26] was “Toxic” and the “inhibition (INH)” value [27] was 36.8%. The Activity [28] was “Toxic”, the Cp [29] was 36300 ng/mL and the Cp [30] was 10.7 ng/mL. The Activity [31] was “Toxic”, the Cp [32] was 14.8 ng/mL and the Activity [33] was “Toxic”. For the same compound, the Activity [34] was 3% and the Activity [35] was “Toxic”.

Source: ChEMBL document CHEMBL1671747, “Efficacy and safety of intravenous peramivir for treatment of seasonal influenza virus infection” (Antimicrob Agents Chemother, 2010)
